Assay outcomes (PubChem BioAssay)
Apaf-1 act = human Apaf-1 activation; O14727; Apaf-1 apoptosome caspase-3 activation, DEVD-Rh110 fluorescence; active compounds read low; activity change, negative = activation, % at 20 µM; 0.31% of 330,000 active; AID 489031;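 active means activity change at or below -40% at 20 µM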
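Material: biochemical Apaf-1 apoptosome reconstitution; Medium: 20 mM HEPES buffer, pH 7.5, containing CHAPS and BSA; Reagent: dATP, cytochrome c, and (Z-DEVD)2-Rh110 caspase-3 substrate; Times: 30 min preincubation, 50 min reaction, room temperature; Signal: Rh110 fluorescence, excitation 480 nm, emission 540 nm; Measure: Caspase-3 activity via Apaf-1.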
Rh110 interf act = counter-screen for Apaf-1 activators: fluorescence interference; shares compounds with Apaf-1 act; Rh110 fluorescence interference, quenched caspase reaction, Ex480/Em540; fluorescence interference (activity change), % at 20 µM, hits read low; 980 tested, under 10 active; AID 504616;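 active means mean activity change at or below -40% when tested at 20 µM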
Apaf-1 act conf2 = confirmation of human Apaf-1 activators; shares compounds with Apaf-1 act; reconstituted apoptosome caspase-3 activity, DEVD-Rh110 fluorescence; active compounds read low; activity change, negative = activation, % at 20 µM; 5% of 980 active;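 active means mean activity change at or below -40%, meaning activation of 40% or more, at 20 µM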
* hit, by the source's call; · = no result shown. Only a sample is shown.

SMILES	Apaf-1 act	Rh110 interf act	Apaf-1 act conf2
Cc1ccc(S(=O)(=O)NC(=O)Nc2ccc(N(C)C)cc2)cc1	57	·	·
O=[N+]([O-])c1ccc(O)c(C=Nc2cccc3ncccc23)c1	91	·	·
CC1(C)N([O-])c2cc([N+](=O)[O-])ccc2[N+]1=O	66	·	·
Cc1ccc(NC(=S)Nc2cccc3cnccc23)c(C)c1	96	·	·
COc1ccccc1-n1c(N)c(C(=O)NCC2CCCO2)c2nc3ccccc3nc21 (stereo not drawn)	69	·	·
Cc1ccc(S(=O)(=O)NCc2ccccc2)cc1C(=O)N1CCN(c2ccccc2)CC1	58	·	·
COc1ccccc1CNS(=O)(=O)c1ccc(-c2cc(C)no2)cc1	45	·	·
COc1cccc(NC(=S)NC(=O)c2cncc(Br)c2)c1	-318*	-1	10
CC(=O)N1CCc2c(sc(NC(=O)c3cccc(N4C(=O)CCC4=O)c3)c2C(N)=O)C1	57	·	·
CCOC(=O)c1sc(NC(=O)c2ccco2)c(C#N)c1C	-211*	-1	12
O=C(CN(Cc1cccs1)C(=O)CNS(=O)(=O)c1ccc(Cl)cc1)NCC1CCCO1 (stereo not drawn)	-292*	1	9
CC(=O)N(/N=C1\Sc2ccccc2C1=O)c1ccc(C)cc1C	43	·	·
C=C[C@H]1CN2CC[C@H]1C[C@@H]2[C@@H](O)c1ccnc2ccc(OC)cc12	-3	·	·
Cc1ccc2cc(C(c3nnnn3Cc3ccccc3)N3CCc4ccccc43)c(=O)[nH]c2c1 (stereo not drawn)	43	·	·
O=C(Cn1ncn2c(cc3ccccc32)c1=O)NCCc1cccs1	-392*	6	7
O=[N+]([O-])c1ccc(/C=C/c2ccc3cccc([N+](=O)[O-])c3n2)cc1	-107*	-8	11
CN(Cc1ccc(F)cc1)C(=O)CNC(=O)c1cccs1	56	·	·
COc1ccc(CN=Cc2[nH]c3ccc(Br)c(Cl)c3c2O)cc1	45	·	·
Cc1ccc(N(CC(N)=O)C2SC(=O)N(C)C2=O)cc1 (stereo not drawn)	-488*	8	12
O=C(Oc1ccc[nH]c1=O)c1cc([N+](=O)[O-])cc([N+](=O)[O-])c1	93	·	·
Cc1cc2cc(CNC(=O)Nc3cccc(Cl)c3)ccc2n1C	49	·	·
Cc1ccc(NC2=C/C(=N\S(=O)(=O)c3cccs3)c3ccccc3C2=O)c(C)c1	95	·	·
Cc1cccc(N(C(=O)Cn2nnc3ccccc32)C(C(=O)NCc2ccco2)c2ccncc2)c1 (stereo not drawn)	-47*	2	9
CCN1C(=O)CC(c2ccccc2)N(C2CCCC2)c2nc(Nc3ccc(C(=O)NC4CCN(C)CC4)cc3OC)ncc21 (stereo not drawn)	70	·	·
Cc1noc(C)c1C(=O)Nc1ccc(F)cc1F	-71*	16	11
SMILES	Apaf-1 act	Rh110 interf act	Apaf-1 act conf2
O=C1C2=C(c3ccccc31)[N+](=O)[C@@H]1CCCC[C@@H]1N2[O-]	75	·	·
COc1ccnc(Oc2ccc(F)cc2)c1C#N	-47*	4	-1
COc1ccc(OCc2cc(C(=O)NC3CCOC(C)(C)C3)no2)c2ccccc12 (stereo not drawn)	63	·	·
O=C1c2ccccc2-c2nnc(-c3ccc(F)cc3)cc21	78	·	·
O=C(OCC(=O)c1c[nH]c2ccccc12)c1cc(Br)ccc1O	-339*	8	9
O=C(Nc1nnc(S(=O)(=O)N2CCOCC2)s1)c1ccccc1Br	-95*	4	12
CC1=C(C#N)C(=O)N(C2CCS(=O)(=O)C2)C(=O)/C1=C\c1ccco1 (stereo not drawn)	54	·	·
Cc1ccc(-n2nc3ccc(N)cc3n2)c(C)c1	68	·	·
O=S(=O)(Nc1ccc(O)c2ccccc12)c1cccs1	52	·	·
CCN(CC)S(=O)(=O)c1ccc(N/N=C(\C)c2ccc3c(c2)OCO3)c([N+](=O)[O-])c1	-41*	5	4
N/C(=N\OC(=O)c1ccc(Cl)c([N+](=O)[O-])c1)c1ccccc1	-57*	7	14
O=C(OCC(=O)N1CCN(S(=O)(=O)c2ccc(Cl)cc2)CC1)c1ccc([N+](=O)[O-])o1	69	·	·
CSc1nncc(/C(C)=N\Nc2cccc(C)c2)n1	61	·	·
C=CCNC(=O)C1(S(=O)(=O)c2ccccc2)CC=CC1	-384*	-2	8
COc1ccc(OC)c(NC(=O)CS(=O)(=O)Cc2nc(-c3ccccc3C)oc2C)c1	-50*	2	4
CN1CCN(CCc2nc3cc(NC(=O)COc4ccccc4)ccc3n2C)CC1	57	·	·
COc1ccccc1Nc1cc2cc(Br)ccc2c(=O)[nH]1	97	·	·
COc1ccc(OCC(=O)N/N=C(\C)c2cccs2)cc1	-81*	2	15
CCS(=O)(=O)NCCc1csc(C)n1	-484*	8	12
O=C1c2cc(F)ccc2-n2c1nc1ccccc1c2=O	63	·	·
COc1ccccc1N1CCN(CC(O)COc2cccc3ccccc23)CC1 (stereo not drawn)	17	·	·
CCCCCCOC(=O)C(C#N)c1nc2ccccc2nc1N1CCN(CC)CC1 (stereo not drawn)	42	·	·
CCN(C(=S)Nc1cccnc1)c1cccc2ccccc12	85	·	·
CCCCC(CC)COC(=O)C(C#N)=C(c1ccccc1)c1ccccc1 (stereo not drawn)	-232*	1	3
COc1ccc2c(-c3ccc(OCCN4CCCCC4)cc3)c(-c3ccccc3OC)sc2c1	60	·	·
SMILES	Apaf-1 act	Rh110 interf act	Apaf-1 act conf2
Cc1cc(Cl)ccc1NC(=S)NC1CCCC1	-42*	12	23
COc1ccc(CN2C(=O)c3cccnc3C2=O)cc1S(=O)(=O)N1CCOc2ccccc21	-52*	14	20
O=[N+]([O-])c1cncc([N+](=O)[O-])c1Nc1cccc(O)c1	-64*	12	18
Cc1c(C=O)c(Cl)n(C)c(=O)c1C#N	97	·	·
COc1ccc(CCN2CCC(Nc3nc4ccccc4n3Cc3ccc(F)cc3)CC2)cc1	56	·	·
O=P(CCCCCCCCCP(=O)(c1ccccc1)c1ccccc1)(c1ccccc1)c1ccccc1	53	·	·
O=[N+]([O-])c1ccc(O)c(C=Nc2cccc3ccccc23)c1	88	·	·
COCCNC(=O)c1c(N)n(CCCn2ccnc2)c2nc3ccccc3nc12	94	·	·
COc1ccc(CCN2C(=O)C3C4CC(C5C(C(=O)NN)=NOC45)C3C2=O)cc1OC (stereo not drawn)	-312*	12	13
CCC(C)Nc1ccc(NC(C)CC)cc1 (stereo not drawn)	43	·	·
